ChEMBL document CHEMBL3632558, “Synthesis, antimycobacterial and antibacterial activity of l-[(1R,2S)-2-fluorocyclopropyl]naphthyridone derivatives containing an oxime-functionalized pyrrolidine moiety” (2015)

What was measured:
Format in all cases: functional
[1] = tested on: Staphylococcus epidermidis; assay: Antibacterial activity against methicillin-resistant Staphylococcus epidermidis 14-21 after 18 to 24 hrs
Staphylococcus aureus [2] = assay: Antibacterial activity against Staphylococcus aureus CMCC 26003 after 18 to 24 hrs
Procedure, shortened: (§1)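 MIC by standard NCCLS reference procedure (M100-S11); lowest concentration of compound inhibiting visible bacterial growth after incubation at 35 °C for 18–24 h, read as complete inhibition of growth. Ciprofloxacin, levofloxacin and moxifloxacin run alongside as reference agents.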

Pseudomonas aeruginosa [3] = assay: Antibacterial activity against Pseudomonas aeruginosa 14-16 after 18 to 24 hrs; procedure, shortened: as §1
[4] = tested on: Mycobacterium tuberculosis; assay: Antimycobacterial activity against Mycobacterium tuberculosis H37Rv ATCC 27294 by alamar blue assay
Procedure, shortened: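 Microplate Alamar Blue Assay; MIC is the lowest concentration giving ≥90% reduction in fluorescence relative to the mean of replicate bacterium-only controls. MDR strain 6133 is resistant to isoniazid and rifampicin.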

Staphylococcus aureus [5] = assay: Antibacterial activity against methicillin-sensitive Staphylococcus aureus 14-3 after 18 to 24 hrs; procedure, shortened: as §1
Escherichia coli [6] = assay: Antibacterial activity against Escherichia coli ATCC 25922 after 18 to 24 hrs; procedure, shortened: as §1
Enterococcus faecium [7] = assay: Antibacterial activity against Enterococcus faecium 14-5 after 18 to 24 hrs; procedure, shortened: as §1
Escherichia coli [8] = assay: Antibacterial activity against Escherichia coli 14-1 after 18 to 24 hrs; procedure, shortened: as §1
Enterococcus faecium [9] = assay: Antibacterial activity against Enterococcus faecium 14-1 after 18 to 24 hrs; procedure, shortened: as §1
Enterococcus faecium [10] = assay: Antibacterial activity against Enterococcus faecium 14-6 after 18 to 24 hrs; procedure, shortened: as §1
Pseudomonas aeruginosa [11] = assay: Antibacterial activity against Pseudomonas aeruginosa ATCC 27853 after 18 to 24 hrs; procedure, shortened: as §1
Pseudomonas aeruginosa [12] = assay: Antibacterial activity against Pseudomonas aeruginosa 14-15 after 18 to 24 hrs; procedure, shortened: as §1
Escherichia coli [13] = assay: Antibacterial activity against Escherichia coli 14-2 after 18 to 24 hrs; procedure, shortened: as §1
Pseudomonas aeruginosa [14] = assay: Antibacterial activity against Pseudomonas aeruginosa 14-14 after 18 to 24 hrs; procedure, shortened: as §1
Staphylococcus aureus [15] = assay: Antibacterial activity against methicillin-resistant Staphylococcus aureus 14-4 after 18 to 24 hrs
Klebsiella pneumoniae [16] = assay: Antibacterial activity against Klebsiella pneumoniae 14-3 after 18 to 24 hrs; procedure, shortened: as §1
[17] = tested on: Staphylococcus epidermidis; assay: Antibacterial activity against methicillin-sensitive Staphylococcus epidermidis 14-2 after 18 to 24 hrs; procedure, shortened: as §1
Klebsiella pneumoniae [18] = assay: Antibacterial activity against Klebsiella pneumoniae 14-4 after 18 to 24 hrs; procedure, shortened: as §1
Enterococcus faecalis [19] = assay: Antibacterial activity against Enterococcus faecalis 14-2 after 18 to 24 hrs; procedure, shortened: as §1
Pseudomonas aeruginosa [20] = assay: Antibacterial activity against Pseudomonas aeruginosa 14-19 after 18 to 24 hrs; procedure, shortened: as §1
Enterococcus faecium [21] = assay: Antibacterial activity against Enterococcus faecium 14-2 after 18 to 24 hrs; procedure, shortened: as §1
Klebsiella pneumoniae [22] = assay: Antibacterial activity against ESBL-positive Klebsiella pneumoniae 14-18 after 18 to 24 hrs; procedure, shortened: as §1
Escherichia coli [23] = assay: Antibacterial activity against ESBL-positive Escherichia coli 14-2 after 18 to 24 hrs; procedure, shortened: as §1
Staphylococcus aureus [24] = assay: Antibacterial activity against methicillin-sensitive Staphylococcus aureus 14-1 after 18 to 24 hrs; procedure, shortened: as §1
Klebsiella pneumoniae [25] = assay: Antibacterial activity against Klebsiella pneumoniae 14-1 after 18 to 24 hrs; procedure, shortened: as §1
Staphylococcus aureus [26] = assay: Antibacterial activity against methicillin-sensitive Staphylococcus aureus 14-4 after 18 to 24 hrs; procedure, shortened: as §1
Pseudomonas aeruginosa [27] = assay: Antibacterial activity against Pseudomonas aeruginosa 14-9 after 18 to 24 hrs; procedure, shortened: as §1
Klebsiella pneumoniae [28] = assay: Antibacterial activity against Klebsiella pneumoniae 14-2 after 18 to 24 hrs; procedure, shortened: as §1
Enterococcus faecalis [29] = assay: Antibacterial activity against Enterococcus faecalis 14-1 after 18 to 24 hrs; procedure, shortened: as §1
Escherichia coli [30] = assay: Antibacterial activity against ESBL-positive Escherichia coli 14-1 after 18 to 24 hrs; procedure, shortened: as §1
Klebsiella pneumoniae [31] = assay: Antibacterial activity against ESBL-positive Klebsiella pneumoniae 14-17 after 18 to 24 hrs; procedure, shortened: as §1
Klebsiella pneumoniae [32] = assay: Antibacterial activity against ESBL-positive Klebsiella pneumoniae 14-19 after 18 to 24 hrs; procedure, shortened: as §1
[33] = tested on: Staphylococcus epidermidis; assay: Antibacterial activity against methicillin-resistant Staphylococcus epidermidis 14-22 after 18 to 24 hrs
Staphylococcus aureus [34] = assay: Antibacterial activity against methicillin-resistant Staphylococcus aureus 14-5 after 18 to 24 hrs
Staphylococcus aureus [35] = assay: Antibacterial activity against methicillin-sensitive Staphylococcus aureus 14-2 after 18 to 24 hrs; procedure, shortened: as §1
[36] = tested on: Staphylococcus epidermidis; assay: Antibacterial activity against methicillin-resistant Staphylococcus epidermidis 14-37 after 18 to 24 hrs
Streptococcus pneumoniae = assay: Antibacterial activity against Streptococcus pneumoniae ATCC 19615 after 18 to 24 hrs; procedure, shortened: as §1
[37] = tested on: Staphylococcus epidermidis; assay: Antibacterial activity against methicillin-resistant Staphylococcus epidermidis 14-39 after 18 to 24 hrs

CC1(N)CN(c2nc3c(cc2F)c(=O)c(C(=O)O)cn3[C@@H]2C[C@@H]2F)C/C1=N\OCc1ccccc1 (some centres undefined)
32 µg/mL: MIC (Pseudomonas aeruginosa [11]) | MIC (Staphylococcus aureus [15]) | MIC [33]
1 µg/mL: MIC (Staphylococcus aureus [26])
0.5 µg/mL: MIC (Staphylococcus aureus [5]) | MIC (Streptococcus pneumoniae)
2 µg/mL: MIC (Escherichia coli [6]) | MIC (Enterococcus faecalis [19])
0.03 µg/mL: MIC (Staphylococcus aureus [2]) | MIC (Staphylococcus aureus [35])
128 µg/mL: MIC (Klebsiella pneumoniae [22]) | MIC (Enterococcus faecalis [29]) | MIC (Klebsiella pneumoniae [31]) | MIC [36]
16 µg/mL: MIC (Staphylococcus aureus [24])
64 µg/mL: MIC [1] | MIC (Pseudomonas aeruginosa [3]) | MIC (Pseudomonas aeruginosa [12]) | MIC (Pseudomonas aeruginosa [14]) | MIC (Pseudomonas aeruginosa [20]) | MIC (Pseudomonas aeruginosa [27]) | MIC (Escherichia coli [30]) | MIC (Staphylococcus aureus [34]) | MIC [37]
> 128 µg/mL: MIC (Enterococcus faecium [7]) | MIC (Escherichia coli [8]) | MIC (Enterococcus faecium [9]) | MIC (Enterococcus faecium [10]) | MIC (Escherichia coli [13]) | MIC (Klebsiella pneumoniae [16]) | MIC [17] | MIC (Klebsiella pneumoniae [18]) | MIC (Enterococcus faecium [21]) | MIC (Escherichia coli [23]) | MIC (Klebsiella pneumoniae [25]) | MIC (Klebsiella pneumoniae [28]) | MIC (Klebsiella pneumoniae [32])
0.923 µg/mL: MIC90 [4]

CO/N=C1\CN(c2nc3c(cc2F)c(=O)c(C(=O)O)cn3[C@@H]2C[C@@H]2F)CC1N (some centres undefined)
0.5 µg/mL: MIC (Staphylococcus aureus [2]) | MIC (Staphylococcus aureus [35])
4 µg/mL: MIC (Pseudomonas aeruginosa [11])
> 128 µg/mL: MIC (Enterococcus faecium [10]) | MIC (Klebsiella pneumoniae [16]) | MIC (Escherichia coli [23]) | MIC (Klebsiella pneumoniae [25]) | MIC (Klebsiella pneumoniae [32])
1 µg/mL: MIC (Staphylococcus aureus [5]) | MIC (Staphylococcus aureus [26])
0.867 µg/mL: MIC90 [4]
8 µg/mL: MIC (Pseudomonas aeruginosa [3]) | MIC (Pseudomonas aeruginosa [12]) | MIC (Pseudomonas aeruginosa [14]) | MIC (Pseudomonas aeruginosa [20]) | MIC (Klebsiella pneumoniae [22]) | MIC (Pseudomonas aeruginosa [27]) | MIC (Klebsiella pneumoniae [31])
32 µg/mL: MIC (Staphylococcus aureus [24]) | MIC [33] | MIC [36]
128 µg/mL: MIC (Enterococcus faecium [7]) | MIC (Escherichia coli [8]) | MIC (Enterococcus faecium [9]) | MIC (Escherichia coli [13]) | MIC (Staphylococcus aureus [15]) | MIC [17] | MIC (Klebsiella pneumoniae [18]) | MIC (Enterococcus faecium [21]) | MIC (Klebsiella pneumoniae [28]) | MIC (Enterococcus faecalis [29])
64 µg/mL: MIC [1] | MIC (Staphylococcus aureus [34]) | MIC [37]
2 µg/mL: MIC (Enterococcus faecalis [19])
16 µg/mL: MIC (Escherichia coli [30])
0.25 µg/mL: MIC (Escherichia coli [6]) | MIC (Streptococcus pneumoniae)

NC1CN(c2nc3c(cc2F)c(=O)c(C(=O)O)cn3[C@@H]2C[C@@H]2F)C/C1=N\OCc1ccccc1 (some centres undefined)
16 µg/mL: MIC (Pseudomonas aeruginosa [11]) | MIC (Staphylococcus aureus [24])
> 128 µg/mL: MIC (Escherichia coli [8]) | MIC (Enterococcus faecium [10]) | MIC (Escherichia coli [13]) | MIC (Klebsiella pneumoniae [16]) | MIC (Klebsiella pneumoniae [18]) | MIC (Escherichia coli [23]) | MIC (Klebsiella pneumoniae [25]) | MIC (Klebsiella pneumoniae [28]) | MIC (Klebsiella pneumoniae [32])
0.5 µg/mL: MIC (Staphylococcus aureus [5]) | MIC (Escherichia coli [6]) | MIC (Streptococcus pneumoniae)
< 0.008 µg/mL: MIC (Staphylococcus aureus [2]) | MIC (Staphylococcus aureus [35])
32 µg/mL: MIC [1] | MIC (Pseudomonas aeruginosa [3]) | MIC (Pseudomonas aeruginosa [12]) | MIC (Pseudomonas aeruginosa [14]) | MIC (Staphylococcus aureus [15]) | MIC (Pseudomonas aeruginosa [20]) | MIC (Klebsiella pneumoniae [22]) | MIC (Pseudomonas aeruginosa [27]) | MIC (Klebsiella pneumoniae [31]) | MIC [33]
1.92 µg/mL: MIC90 [4]
128 µg/mL: MIC (Enterococcus faecium [7]) | MIC (Escherichia coli [30])
1 µg/mL: MIC (Enterococcus faecalis [19]) | MIC (Staphylococcus aureus [26])
64 µg/mL: MIC (Enterococcus faecium [9]) | MIC [17] | MIC (Enterococcus faecium [21]) | MIC (Enterococcus faecalis [29]) | MIC (Staphylococcus aureus [34]) | MIC [36] | MIC [37]
